In ChEMBL document CHEMBL3244411, “A new warfarin metabolite: structure and function” (J Med Chem, 1978) one finds inhibition, Drug metabolism and Activity data, which are given here for one molecule.

Calls of active or inactive are those of the source. No cut-off for these calls is given here.

Data set [1] has as its system Rattus norvegicus. Nature of the data set: Antagonism of intrinsic coagulation factor-8 synthesis in rat plasma at 100 mg/kg, ip measured after 12 hrs. It is filed as functional, organism-based. On the set-up: dose 100 mg/kg. An outline of the steps:
(§1)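 Six rats per group given 100 mg/kg ip, as sodium salt in saline or as free acid in corn oil. At 12 h, rats were anesthetized and blood drawn from the posterior vena cava into 3.8% trisodium citrate; plasma was taken at 2000g for 10 min. Clotting measured by one-stage fibrometer assay, and individual factors by a published method. Controls received vehicle or racemic warfarin sodium at 10 mg/kg ip.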

The nature of data set [2]: Activity at cytochrome P450 in PCN-induced rat liver microsomes treated with (R)-warfarin at 0.15 mmol measured under acidic conditions by LC-UV analysis in presence of cumene hydroperoxide. In kind it is ADME. An outline of the steps:
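Liver microsomes from PCN-induced rats (100 mg/kg/day ip in corn oil for 3 days), 200 mL at 2.0 mg protein/mL in TES–MgCl2, pH 7.4, with (R)-warfarin sodium 1.5 × 10^-4 mol. Preincubated 5 min at 37 °C with shaking, started with cumene hydroperoxide 1.6 × 10^-4 mol, given a second equal addition at 10 min, stopped at 30 min on ice. Product isolated by preparative C18 LC.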

The subject of data set [3] is Salmonella typhimurium. Nature of the data set: Mutagenicity in Salmonella typhimurium TA98 by Ames test in presence of liver microsomes. In kind it is toxicity, organism-based. Conditions: salmonella enterica subsp. enterica serovar typhimurium. In general terms: The Ames test uses bacterial strains that need an amino acid and regain growth without it when mutated back.

For data set [4], the system named is Salmonella typhimurium. Nature of the data set: Mutagenicity in Salmonella typhimurium TA98 by Ames test. Conditions: salmonella enterica subsp. enterica serovar typhimurium. It is filed as toxicity, organism-based.
A further data set concerns Liver microsome. Put plainly: Drug metabolism in rat liver microsomes by LC-UV analysis. In kind it is ADME. For orientation: Liver microsomes are a subcellular fraction often used to study metabolism.
The test system of data set [5] is Salmonella typhimurium. Put plainly: Mutagenicity in Salmonella typhimurium TA100 by Ames test. It is filed as toxicity, organism-based. Conditions: salmonella enterica subsp. enterica serovar typhimurium.
In data set [6] the test system is Rattus norvegicus. Put plainly: Antagonism of extrinsic coagulation factor-7 synthesis in rat plasma at 100 mg/kg, ip measured after 12 hrs. It is filed as functional, organism-based. On the set-up: dose 100 mg/kg. A digest of the protocol:
as §1

Data set [7] can be described thus: Activity at cytochrome P450 in rat liver microsomes treated with (S)-warfarin at 3 umol measured under acidic conditions by LC-UV analysis in presence of NADPH. It is filed as ADME. An outline of the steps:
(§2)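 Male Wistar rat liver microsomes, uninduced or phenobarbital-induced (100 mg/kg/day ip in saline for 3 days, harvested 24 h after the last dose). Per 4.0 mL of 0.01 M TES–0.002 M MgCl2, pH 7.4: (R)- or (S)-warfarin sodium 3.0 × 10^-6 mol, NADP 1.25 µmol, glucose 6-phosphate 62.1 µmol, 8.0 mg protein. Preincubated 1.0 min at 37 °C, started with yeast G6P dehydrogenase (5.0 units), stopped by filtration after 10 min. Products quantified by LC against external standards.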

In data set [8] the test system is Rattus norvegicus. Put plainly: Anticoagulant activity in rat plasma at 100 mg/kg, ip measured after 12 hrs by one-stage clotting assay. It is filed as functional, organism-based. On the set-up: dose 100 mg/kg. An outline of the steps:
as §1

The subject of data set [9] is Salmonella typhimurium. Put plainly: Mutagenicity in Salmonella typhimurium TA100 by Ames test in presence of liver microsomes. It is filed as toxicity, organism-based. Conditions: salmonella enterica subsp. enterica serovar typhimurium.
Data set [10] in a line: Activity at cytochrome P450 in rat liver microsomes treated with (S)-warfarin measured for 10 mins by LC-UV analysis. It is filed as ADME. An outline of the steps: (§3)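 Male Wistar rat hepatic microsomes, 8.0 mg protein in 4.0 mL 0.01 M TES-0.002 M MgCl2, pH 7.4. Enantiopure warfarin sodium 1.0 mg (3.0 × 10^-6 mol) with an NADPH-generating system (NADP 1.25 μmol, glucose 6-phosphate 62.1 μmol). Preincubated 1.0 min at 37 °C, started with G6P dehydrogenase 5.0 units, stopped after 10 min by filtration. Metabolites separated and quantified by LC against external standards.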

A short description of data set [11]: Activity at cytochrome P450 in phenobarbital-induced rat liver microsomes treated with (S)-warfarin at 3 umol measured under acidic conditions by LC-UV analysis in presence of NADPH. In kind it is ADME. An outline of the steps: as §2
Data set [12] concerns Salmonella typhimurium. Nature of the data set: Mutagenicity in Salmonella typhimurium TA1535 by Ames test. In kind it is toxicity, organism-based. Conditions: salmonella enterica subsp. enterica serovar typhimurium.
In data set [13] the test system is Rattus norvegicus. Nature of the data set: Effect on fibrinogen level in rat plasma at 100 mg/kg, ip measured after 24 hrs. It is filed as functional, organism-based. On the set-up: dose 100 mg/kg.
Data set [14] has as its system Salmonella typhimurium. Put plainly: Mutagenicity in Salmonella typhimurium TA1535 by Ames test in presence of liver microsomes. Conditions: salmonella enterica subsp. enterica serovar typhimurium. In kind it is toxicity, organism-based.
For data set [15], the system named is Rattus norvegicus. Put plainly: Toxicity in ip dosed rat. In kind it is organism-based. Conditions: in vivo.
Data set [16] deals with Salmonella typhimurium. Nature of the data set: Mutagenicity in Salmonella typhimurium TA1537 by Ames test. In kind it is toxicity, organism-based. Conditions: salmonella enterica subsp. enterica serovar typhimurium.
Data set [17] has as its system Rattus norvegicus. Put plainly: Antagonism of extrinsic coagulation factor-10 synthesis in rat plasma at 100 mg/kg, ip measured after 12 hrs. In kind it is functional, organism-based. More on the design: dose 100 mg/kg. A digest of the protocol: as §1
Data set [18] can be described thus: Activity at cytochrome P450 in rat liver microsomes treated with (R)-warfarin measured for 10 mins by LC-UV analysis. It is filed as ADME. A digest of the protocol:
as §3

The test system of data set [19] is Rattus norvegicus. Put plainly: Antagonism of extrinsic coagulation factor-2 synthesis in rat plasma at 100 mg/kg, ip measured after 12 hrs. In kind it is functional, organism-based. More on the design: dose 100 mg/kg. An outline of the steps:
as §1

Data set [20] concerns Salmonella typhimurium. Nature of the data set: Mutagenicity in Salmonella typhimurium TA1537 by Ames test in presence of liver microsomes. It is filed as toxicity, organism-based. Conditions: salmonella enterica subsp. enterica serovar typhimurium.
Data set [21] deals with Rattus norvegicus. Nature of the data set: Antagonism of intrinsic coagulation factor-9 synthesis in rat plasma at 100 mg/kg, ip measured after 12 hrs. In kind it is functional, organism-based. On the set-up: dose 100 mg/kg. An outline of the steps: as §1

For the molecule `CC(=O)CC(c1ccccc1)c1c(O)c2ccccc2oc1=O` (configuration not stated) [WARFARIN], the inhibition entry in the data set with Rattus norvegicus [1], in the data set on Rattus norvegicus [6], in the data set on Rattus norvegicus [17], in the data set on Rattus norvegicus [19] and with Rattus norvegicus [21] was “inactive” in each case. In addition, the Drug metabolism entry in [2] is “metabolite_detected”; in the data set with Liver microsome, “metabolite_notdetected”; in data set [7] it was “metabolite_detected”; in [10], “metabolite_detected”; in data set [11] it was “metabolite_detected”; in data set [18] it was “metabolite_detected”. Besides, the Activity result in the data set with Salmonella typhimurium [3], with Salmonella typhimurium [4], in the data set on Salmonella typhimurium [5], in the data set on Salmonella typhimurium [9], in the data set with Salmonella typhimurium [12] and in the data set on Salmonella typhimurium [14] was “Non-toxic” throughout. For the same molecule, the Activity result in the data set with Rattus norvegicus [15], with Salmonella typhimurium [16] and in the data set with Salmonella typhimurium [20] was “Non-toxic” in each case. The outcome with Rattus norvegicus [8] and in the data set with Rattus norvegicus [13] was inactive.
